pIC50: −log10 of the molar value. Several values for one entry are separate records, joined by “and”; a condition that tells them apart may be missing. Equal entries are not always repeated. Entries after “also recorded” stand apart in the source; their conditions may differ.
Legend:
DSS-induced colitis [1] = experiment: H&E staining of colon tissues, DSS-induced colitis; assay type: in vivo, mice
JAK1 = JAK1 (Homo sapiens, UniProt P23458); experiment: Kinase-Glo Max kinase assay, purified enzyme; assay type: biochemical; details: for pIC50: Enzyme IC50 JAK1, 0.1 mM ATP
[2] = In vitro conversion of MMT3-72 to MMT3-72-M2 by colon contents; assay type: in vitro ADME, mice
How it was run: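 Fresh colon contents from female C57BL/6 mice (6–8 weeks) were suspended at 10% (w/v) in PBS as an azoreductase source, or boiled to deactivate. Test compound at 0.1 mM final was shaken at 1000 rpm, 37 °C. Aliquots at 0, 1, 2, 4, 6, 24 and 48 h were diluted 10-fold and extracted with acetonitrile. Parent and released metabolite were quantified by LC-MS/MS.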

[3] = Pharmacokinetic study in mice; assay type: in vivo
How it was run: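 Female C57BL/6 mice (6–8 weeks) were dosed orally at 10 mg/kg in the pH-adjusted beta-cyclodextrin/hyaluronic acid/PBS vehicle. Sacrifice at 0.5, 2, 4, 12 and 24 h; cardiac blood for plasma; intestinal tissue homogenized in PBS to 10%; intestinal contents homogenized in PBS. Parent and metabolite were measured by LC-MS/MS (C18, 0.1% formic acid water/acetonitrile gradient, 0.4 ml/min). Detection limit 2 ng/ml or 2 ng/g. n = 3, mean ± SD.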

phosphorylation of STAT3 = experiment: Western blot of colon tissues: STAT3 and phosphorylated STAT3; assay type: in vivo, mice; details: DSS-induced colitis, oral MMT3-72
How it was run: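 Colon tissue came from the DSS colitis study. It was rinsed in cold PBS, homogenized in RIPA buffer, sonicated and centrifuged; protein was measured by BCA. 200 μg total protein per group underwent SDS electrophoresis and transfer to PVDF. Blots were probed overnight at 4 °C with antibodies to JAK2, STAT3, phospho-STAT3 (Tyr705) and GAPDH, then HRP secondary for 1 h at room temperature, and imaged.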

[4] = In vivo metabolite identification by LC-MS in plasma, colon and feces; details: mice, 10 mg/kg MMT3-72 orally, 6 h
JAK2 = JAK2 (Homo sapiens, UniProt O60674); experiment: Kinase-Glo Max kinase assay, purified enzyme; assay type: biochemical; details: for pIC50: Enzyme IC50 JAK2, 0.1 mM ATP
TYK2 = TYK2 (Homo sapiens, UniProt P29597); experiment: Kinase-Glo Max kinase assay, purified enzyme; assay type: biochemical; details: for pIC50: Enzyme IC50 TYK2, 0.1 mM ATP
DSS-induced colitis [5] = experiment: DSS-induced colitis in mice: DAI score, colon length; assay type: in vivo; details: for improvement of DAI score or disease severity: 1 mg/kg orally every other day; for mice that developed moderate colitis / mice that developed severe colitis: n = 10
How it was run: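 Female C57BL/6 mice (6–8 weeks), randomized; 3% DSS in distilled water for 5 days, with water-only controls. Test compound or reference JAK inhibitor was given by oral gavage every other day in a pH-adjusted vehicle (80% v/v beta-cyclodextrin:water 1:4, 15% hyaluronic acid, 5% PBS); vehicle-only group. Stool consistency and occult blood were scored daily as DAI 0–3. Colon length was measured at sacrifice on day 5. Mean ± SD; ANOVA with Tukey.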

JAK3 = target: T1, JAK3 (Homo sapiens, UniProt P52333); experiment: Kinase-Glo Max kinase assay, purified enzyme; assay type: biochemical
T1 sequence (P52333 1-1124): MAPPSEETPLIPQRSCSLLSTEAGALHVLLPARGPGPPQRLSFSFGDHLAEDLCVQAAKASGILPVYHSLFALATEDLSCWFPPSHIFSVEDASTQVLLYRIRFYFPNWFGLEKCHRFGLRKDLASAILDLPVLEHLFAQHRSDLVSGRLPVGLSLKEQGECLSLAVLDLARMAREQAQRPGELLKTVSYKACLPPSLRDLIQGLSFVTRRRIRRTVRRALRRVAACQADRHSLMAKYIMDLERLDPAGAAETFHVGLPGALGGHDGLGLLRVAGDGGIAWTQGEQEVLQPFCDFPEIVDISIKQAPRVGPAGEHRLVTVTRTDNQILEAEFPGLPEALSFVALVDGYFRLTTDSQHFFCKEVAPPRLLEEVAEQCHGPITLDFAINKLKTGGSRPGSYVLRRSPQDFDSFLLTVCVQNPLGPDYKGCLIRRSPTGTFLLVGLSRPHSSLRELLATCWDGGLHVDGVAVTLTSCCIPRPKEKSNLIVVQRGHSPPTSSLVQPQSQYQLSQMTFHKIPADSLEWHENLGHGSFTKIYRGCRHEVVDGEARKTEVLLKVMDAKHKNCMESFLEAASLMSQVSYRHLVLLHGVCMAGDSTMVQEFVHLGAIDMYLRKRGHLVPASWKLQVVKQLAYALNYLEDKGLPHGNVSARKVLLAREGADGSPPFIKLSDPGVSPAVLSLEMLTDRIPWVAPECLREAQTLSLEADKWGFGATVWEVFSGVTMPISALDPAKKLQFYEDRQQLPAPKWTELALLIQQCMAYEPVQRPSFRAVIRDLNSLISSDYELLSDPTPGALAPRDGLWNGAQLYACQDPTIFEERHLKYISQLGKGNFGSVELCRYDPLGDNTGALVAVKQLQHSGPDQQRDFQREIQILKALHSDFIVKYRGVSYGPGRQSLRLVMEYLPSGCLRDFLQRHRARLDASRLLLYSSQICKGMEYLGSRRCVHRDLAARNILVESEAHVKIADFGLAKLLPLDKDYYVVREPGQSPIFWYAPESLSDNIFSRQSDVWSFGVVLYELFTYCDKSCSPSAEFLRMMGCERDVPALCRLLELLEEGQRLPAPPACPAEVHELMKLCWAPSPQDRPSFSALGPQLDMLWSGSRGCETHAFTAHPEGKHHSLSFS

[6] = single oral dose of radiolabeled fedratinib ref 21; cited from earlier work
[7] = 10 mg/kg orally every other day

TYK2, sequence (P29597 whole entry): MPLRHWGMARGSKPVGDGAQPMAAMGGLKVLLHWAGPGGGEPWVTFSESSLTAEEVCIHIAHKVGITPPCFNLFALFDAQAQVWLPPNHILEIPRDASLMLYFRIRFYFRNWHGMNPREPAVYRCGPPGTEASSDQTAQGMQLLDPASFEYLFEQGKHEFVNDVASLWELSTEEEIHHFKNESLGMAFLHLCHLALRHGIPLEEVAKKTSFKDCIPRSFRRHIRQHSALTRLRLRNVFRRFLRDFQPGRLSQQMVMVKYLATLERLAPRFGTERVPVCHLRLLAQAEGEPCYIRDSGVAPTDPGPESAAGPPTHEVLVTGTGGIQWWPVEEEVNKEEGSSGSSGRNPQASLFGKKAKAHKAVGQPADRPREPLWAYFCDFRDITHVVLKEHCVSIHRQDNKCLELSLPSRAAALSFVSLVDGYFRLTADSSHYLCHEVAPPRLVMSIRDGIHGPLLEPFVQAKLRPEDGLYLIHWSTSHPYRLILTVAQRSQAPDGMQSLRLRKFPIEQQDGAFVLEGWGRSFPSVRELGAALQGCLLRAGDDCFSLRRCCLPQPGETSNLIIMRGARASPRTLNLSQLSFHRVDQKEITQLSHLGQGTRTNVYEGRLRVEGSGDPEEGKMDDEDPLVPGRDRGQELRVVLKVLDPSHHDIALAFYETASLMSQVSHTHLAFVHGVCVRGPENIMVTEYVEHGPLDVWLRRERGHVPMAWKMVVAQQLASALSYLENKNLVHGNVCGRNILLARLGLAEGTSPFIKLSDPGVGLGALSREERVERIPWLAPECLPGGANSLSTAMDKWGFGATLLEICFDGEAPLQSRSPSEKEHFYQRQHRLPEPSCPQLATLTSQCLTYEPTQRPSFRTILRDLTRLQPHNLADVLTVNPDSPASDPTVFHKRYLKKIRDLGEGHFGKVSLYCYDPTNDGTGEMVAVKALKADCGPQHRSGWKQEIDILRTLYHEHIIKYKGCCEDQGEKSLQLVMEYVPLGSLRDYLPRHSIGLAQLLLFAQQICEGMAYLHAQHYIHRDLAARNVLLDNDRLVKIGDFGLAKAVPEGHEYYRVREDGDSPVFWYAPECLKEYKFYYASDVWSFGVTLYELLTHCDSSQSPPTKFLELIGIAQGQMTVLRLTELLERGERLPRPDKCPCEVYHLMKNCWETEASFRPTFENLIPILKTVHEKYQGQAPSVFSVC
JAK2, sequence (O60674 whole entry): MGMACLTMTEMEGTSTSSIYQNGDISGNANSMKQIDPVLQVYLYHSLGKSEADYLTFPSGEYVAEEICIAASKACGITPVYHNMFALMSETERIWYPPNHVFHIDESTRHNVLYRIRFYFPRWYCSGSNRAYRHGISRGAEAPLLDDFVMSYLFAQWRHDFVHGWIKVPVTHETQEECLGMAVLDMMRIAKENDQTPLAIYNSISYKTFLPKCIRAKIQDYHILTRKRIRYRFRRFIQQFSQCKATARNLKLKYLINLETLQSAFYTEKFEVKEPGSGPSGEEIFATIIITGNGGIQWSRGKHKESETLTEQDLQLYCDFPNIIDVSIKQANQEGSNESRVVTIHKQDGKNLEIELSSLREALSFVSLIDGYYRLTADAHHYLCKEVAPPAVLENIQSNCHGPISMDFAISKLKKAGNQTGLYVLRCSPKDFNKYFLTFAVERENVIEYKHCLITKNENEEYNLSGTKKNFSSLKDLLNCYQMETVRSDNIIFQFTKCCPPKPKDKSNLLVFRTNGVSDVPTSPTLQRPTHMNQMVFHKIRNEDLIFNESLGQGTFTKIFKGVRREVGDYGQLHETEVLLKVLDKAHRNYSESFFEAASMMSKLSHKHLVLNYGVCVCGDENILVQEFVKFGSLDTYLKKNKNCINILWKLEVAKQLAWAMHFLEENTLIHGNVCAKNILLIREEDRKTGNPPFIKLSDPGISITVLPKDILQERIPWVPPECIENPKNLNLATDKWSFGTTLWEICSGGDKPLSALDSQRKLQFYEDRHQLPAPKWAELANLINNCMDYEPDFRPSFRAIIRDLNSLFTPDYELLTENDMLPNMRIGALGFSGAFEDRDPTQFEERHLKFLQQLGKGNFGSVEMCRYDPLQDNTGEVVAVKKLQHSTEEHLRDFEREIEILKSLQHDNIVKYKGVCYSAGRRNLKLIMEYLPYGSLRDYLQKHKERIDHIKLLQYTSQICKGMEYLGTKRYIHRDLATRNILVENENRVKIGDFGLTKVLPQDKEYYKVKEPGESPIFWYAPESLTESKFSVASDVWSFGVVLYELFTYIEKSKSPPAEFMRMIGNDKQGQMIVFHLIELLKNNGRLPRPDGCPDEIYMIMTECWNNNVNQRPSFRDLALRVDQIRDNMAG
JAK1, sequence (P23458 whole entry): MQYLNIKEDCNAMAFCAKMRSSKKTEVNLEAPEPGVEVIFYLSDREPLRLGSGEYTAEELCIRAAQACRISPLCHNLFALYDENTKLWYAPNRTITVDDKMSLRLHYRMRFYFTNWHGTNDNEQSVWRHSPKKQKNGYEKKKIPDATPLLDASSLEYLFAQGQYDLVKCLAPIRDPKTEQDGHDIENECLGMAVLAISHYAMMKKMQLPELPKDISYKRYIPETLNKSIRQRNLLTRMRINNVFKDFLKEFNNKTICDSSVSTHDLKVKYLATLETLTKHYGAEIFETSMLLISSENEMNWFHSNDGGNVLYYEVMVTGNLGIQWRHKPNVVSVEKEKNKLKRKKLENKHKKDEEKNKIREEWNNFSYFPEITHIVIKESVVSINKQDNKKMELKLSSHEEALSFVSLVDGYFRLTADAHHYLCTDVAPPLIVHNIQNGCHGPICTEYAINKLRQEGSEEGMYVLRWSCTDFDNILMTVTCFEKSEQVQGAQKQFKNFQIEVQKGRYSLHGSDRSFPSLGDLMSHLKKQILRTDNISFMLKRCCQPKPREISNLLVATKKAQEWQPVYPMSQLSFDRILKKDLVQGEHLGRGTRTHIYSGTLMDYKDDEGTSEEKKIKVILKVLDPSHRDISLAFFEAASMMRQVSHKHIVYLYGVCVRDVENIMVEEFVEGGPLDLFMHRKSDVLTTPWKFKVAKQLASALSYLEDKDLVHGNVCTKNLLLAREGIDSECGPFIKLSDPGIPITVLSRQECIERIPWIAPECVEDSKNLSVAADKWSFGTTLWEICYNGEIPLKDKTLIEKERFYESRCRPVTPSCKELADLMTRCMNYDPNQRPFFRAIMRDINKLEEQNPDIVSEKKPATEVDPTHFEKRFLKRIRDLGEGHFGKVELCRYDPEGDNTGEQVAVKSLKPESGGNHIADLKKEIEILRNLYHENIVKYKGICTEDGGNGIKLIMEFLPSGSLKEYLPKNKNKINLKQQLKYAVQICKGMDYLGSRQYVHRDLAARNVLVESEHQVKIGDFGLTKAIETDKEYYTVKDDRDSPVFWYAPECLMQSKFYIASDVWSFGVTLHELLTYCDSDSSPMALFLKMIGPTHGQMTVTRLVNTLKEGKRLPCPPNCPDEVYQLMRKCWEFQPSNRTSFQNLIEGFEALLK

Structure (SMILES)	epithelial loss and infiltration of immune cells (H&E) (DSS-induced colitis [1]; 5 mg/kg)	epithelial loss and infiltration of immune cells (H&E) (DSS-induced colitis [1]; 10 mg/kg)	pIC50 (JAK1)	where detected (plasma, colon tissues, feces), in words [4]	pIC50 (JAK2)	pIC50 (TYK2)	improvement of DAI score or disease severity (DSS-induced colitis [5])	improvement of DAI score vs DSS-induced colitis (DSS-induced colitis [5]; 5 mg/kg orally every other day)	recovery of colon length from DSS-induced colitis (DSS-induced colitis [5]; 10 mg/kg)	improvement of DAI score vs DSS-induced colitis (DSS-induced colitis [5]; [7])	mice that developed severe colitis (DSS-induced colitis [5]; 10 mg/kg)	pIC50 (JAK3)	also measured
Cc1cnc(Nc2ccc(OCCOc3ccc(/N=N/c4ccc(C(=O)NCCC(=O)O)cc4)cc3C(=O)O)cc2)nc1Nc1cccc(S(=O)(=O)NC(C)(C)C)c1 [MMT3-72, (E)-2-(2-(4-((4-((3-(N-(tertbutyl)sulfamoyl)phenyl)amino)-5-methylpyrimidin-2-yl)amino)phenoxy)ethoxy)-5-((4-((2-carboxyethyl)carbamoyl)phenyl)diazenyl)benzoic acid]	reduced epithelial loss and decreased infiltration of immune cells	reduced epithelial loss and decreased infiltration of immune cells	6.43	only detected in the feces	6.20	5.33	did not improve DAI score or disease severity	5 fold	recovered the colon length	10 fold	no mice	5.28	stability in heat-deactivated colon contents ([2]; boiled colon contents, aqueous environment): most MMT3-72 remained intact; MMT3-72 metabolized ([2]; fresh colon contents, within 48 h of incubation): more than 90%; detection in colon/GI tissue or systemic circulation/plasma ([3]; mice, 10 mg/kg MMT3-72 orally): not detected; phosphorylation of STAT3 in colon tissue (phosphorylation of STAT3): effectively inhibit the phosphorylation of STAT3; also recorded: inhibited the phosphorylation of STAT3; mice that developed moderate colitis (DSS-induced colitis [5]; 5 mg/kg): 10%; mice that developed severe colitis (DSS-induced colitis [5]; 5 mg/kg): no mice; mice that developed moderate colitis (DSS-induced colitis [5]; 10 mg/kg): no mice
Cc1cnc(Nc2ccc(OCCO)cc2)nc1Nc1cccc(S(=O)(=O)NC(C)(C)C)c1 [MMT3-72-M2, N-(tert-butyl)-3-((2-((4-(2-hydroxyethoxy)phenyl)amino)-5methylpyrimidin-4-yl)amino)benzenesulfonamide]	–	–	7.97	only detected in the colon tissues and the feces with limited detection in the plasma	7.58	7.04	–	–	–	–	–	6.48	IC50 (JAK1; IC50 JAK1 expressed in ng/ml, converted from nM): ~10.6 nM; formation of MMT3-72-M2 from MMT3-72 ([2]; fresh colon contents): readily converted from MMT3-72; concentration at 12 h ([3]; female, C57BL/6, mouse, colon tissue, po, 10 mg/kg): 131 ng/g and ~285 nM; duration of effective concentrations in colon tissue ([3]; mice, 10 mg/kg MMT3-72 orally): 12 h; Cmax in plasma ([3]; mice, 10 mg/kg MMT3-72 orally, 10 mg/kg): < 8 ng/mL; time after which undetectable in plasma ([3]; mice, 10 mg/kg MMT3-72 orally, limit of detection 2 ng/ml): 4 h; IC50 (JAK2; IC50 JAK2 expressed in ng/ml, converted from nM): ~25.7 nM; IC50 (TYK2; IC50 TYK2 expressed in ng/ml, converted from nM): ~89.3 nM
Cc1cnc(Nc2ccc(OCCN3CCCC3)cc2)nc1Nc1cccc(S(=O)(=O)NC(C)(C)C)c1 [fedratinib]	–	–	–	–	–	–	–	–	–	–	–	–	excreted in feces unchanged [6]: 23%; fedratinib-derived radioactivity excreted in feces [6]: ~77%
C[C@@H]1CCN(C(=O)CC#N)C[C@@H]1N(C)c1ncnc2[nH]ccc12 [tofacitinib, reference compound]	did not show improvement in epithelial cell loss and infiltration of immune cells	moderate improvement	–	–	–	–	did not improve DAI score or disease severity	did not show any improvement in DAI score	recovered the colon length	showed improvement in DAI score	10%	–	–
